From ChEMBL document CHEMBL1629588, “Ambuic acid inhibits the biosynthesis of cyclic peptide quormones in gram-positive bacteria” (Antimicrob Agents Chemother, 2009)
Calls of active or inactive are those of the source.

Columns and labels:
Enterococcus faecalis [1] = assay: Inhibition of GBAP biosynthesis in Enterococcus faecalis OU510 harboring pQU2200 and pQU2301 assessed as proteolytic processing of Hexahistidine-tagged FsrD after 5 hrs by Western blot analysis; format: functional, organism-based
How it was run: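 OU510 carrying pQU2200 (FsrB') and pQU2301 (His6-tagged FsrD) inoculated (6 µl overnight culture) into 1.0 ml THB with inhibitor at various concentrations. Nisin added at 2 h to induce, cells harvested 3 h later. Cells boiled in SDS-PAGE sample buffer; extracts analysed by Western blot with anti-His-tag antibody. Supernatant GBAP activity read by OU510 gelatinase induction.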

Enterococcus faecalis [2] = assay: Antimicrobial activity against Enterococcus faecalis OG1RF assessed as growth inhibition at <1 mM after 5 hrs; format: functional
How it was run: (§1)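 E. faecalis OG1RF overnight culture (3 µl) inoculated into 0.5 ml THB with sample, grown 5 h at 37°C. Growth read as OD660. Supernatant (25 µl, after 9,100 x g spin) mixed with 0.5 ml azocoll suspension, 4 h at 170 rpm, centrifuged, gelatinase read as OD540. Duplicate experiments, mean ± SD.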

Enterococcus faecalis [3] = assay: Inhibition of gelatinase production in Enterococcus faecalis OG1RF at <1 mM after 5 hrs; format: functional; how it was run: as §1
Enterococcus faecalis [4] = assay: Inhibition of gelatinase production in Enterococcus faecalis OG1RF after 5 hrs; format: functional; how it was run: as §1
Enterococcus faecalis [5] = assay: Inhibition of gelatinase production in GBAP-negative Enterococcus faecalis OU510 at 100 uM after 5 hrs in presence of GBAP; format: functional, organism-based
How it was run: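 Overnight E. faecalis OU510 (3 µl) grown 5 h in 0.5 ml THB containing 100 µM inhibitor plus synthetic GBAP at various concentrations. Supernatant gelatinase measured by azocoll assay (OD540), growth by OD660. Duplicate experiments; gelatinase/growth ratio computed per experiment and averaged.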

Staphylococcus aureus [6] = assay: Inhibition of quormone AIP-I biosynthesis in Staphylococcus aureus 12600T at 50 uM by LC/MS analysis; format: functional, organism-based
How it was run: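 S. aureus 12600T overnight culture (20 µl) inoculated into 2 ml TSB-YE, grown 15 h. Filtered (0.22 µm) supernatant (40 µl) analysed by C18 LC/ESI-TOF MS, 20–40% acetonitrile in 0.05% TFA, 0.2 ml/min, 30°C. Extracted ion chromatogram at m/z 961–962.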

Staphylococcus aureus [7] = assay: Inhibition of agr quorom sensing in Staphylococcus aureus 8325-4 harboring pSB2035 assessed as […] at 50 to 200 uM after 7 hrs by GFP assay; format: functional, organism-based
How it was run: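 S. aureus 8325-4(pSB2035) washed and serially subcultured (1/20 twice, 2 h each), then diluted 1/50 into 200 µl medium with inhibitor, shaken 7 h. OD620 read; cells washed twice in PBS, GFP fluorescence read (ex 490/em 525 nm). Triplicate, mean ± SD. Quenching control: 200 µM added to washed untreated cells, fluorescence followed 15 min.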

Listeria innocua [8] = assay: Inhibition of quormone LsrD698 biosynthesis in Listeria innocua ATCC 33090T at 100 uM by LC/MS analysis; format: functional, organism-based
How it was run: (§2)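 L. innocua ATCC 33090T overnight culture (25 µl) grown 15 h in 5 ml chemically defined medium. Filtered supernatant loaded on C18 cartridge, washed with 10% acetonitrile/0.1% TFA, eluted with 60% acetonitrile/0.1% TFA. Eluate analysed by LC/MS monitoring m/z 699 (LsrD698) and m/z 827 (LsrD826).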

Listeria innocua [9] = assay: Inhibition of quormone LsrD826 biosynthesis in Listeria innocua ATCC 33090T at 100 uM by LC/MS analysis; format: functional, organism-based; how it was run: as §2
Staphylococcus aureus [10] = assay: Inhibition of hemolysin production in Staphylococcus aureus 12600T assessed as decrease in hemolytic zone on sheep blood agar at 20 mM after 16 to 48 hrs […]; format: functional, organism-based; details: TDE = time-dependent effect
How it was run: (§3)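 Inhibitor in 50% acetonitrile (5 µl) spotted on sheep blood agar and dried. Plate incubated at 37°C; hemolytic clearance zone around colonies observed and photographed at 16, 24 and 48 h.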

Staphylococcus aureus [11] = assay: Inhibition of hemolysin production in Staphylococcus aureus 12600T assessed as decrease in hemolytic zone on sheep blood agar at 10 mM after 16 to 48 hrs […]; format: functional, organism-based; details: TDE = time-dependent effect; how it was run: as §3
Staphylococcus aureus [12] = assay: Inhibition of hemolysin production in Staphylococcus aureus 12600T assessed as decrease in hemolytic zone on sheep blood agar at 5 mM after 16 to 48 hrs […]; format: functional, organism-based; details: TDE = time-dependent effect; how it was run: as §3
Staphylococcus aureus [13] = assay: Inhibition of hemolysin production in Staphylococcus aureus 12600T assessed as decrease in hemolytic zone on sheep blood agar at 5 to 20 mM upto 48 hrs […]; format: functional, organism-based; how it was run: as §3
Staphylococcus aureus [14] = assay: Inhibition of agr quorom sensing in Staphylococcus aureus 8325-4 harboring pSB2035 assessed as […] at 50 to 200 uM after 7 hrs by GFP fluorescence reporter gene assay

CCCCC/C=C/C1=C(CO)[C@H](O)[C@H]2O[C@@]2(C/C=C(\C)C(=O)O)C1=O [AMBUIC ACID]
10 µM: IC50 (Enterococcus faecalis [4])
active: inhibition (Enterococcus faecalis [1]) | Activity (Enterococcus faecalis [3]) | inhibition (Staphylococcus aureus [6]) | inhibition (Staphylococcus aureus [7]) | inhibition (Listeria innocua [8]) | inhibition (Listeria innocua [9]) | inhibition (Staphylococcus aureus [10]) tde | inhibition (Staphylococcus aureus [11]) tde | inhibition (Staphylococcus aureus [12]) tde | inhibition (Staphylococcus aureus [13]) Dose-dependent effect | inhibition (Staphylococcus aureus [14])
inactive: Activity (Enterococcus faecalis [2]) | inhibition (Enterococcus faecalis [5])
